Assay results as given in ChEMBL document CHEMBL2040768, “Synthesis, antimicrobial and cytotoxic activities of sulfone linked bis heterocycles” (Eur J Med Chem, 2012).
In brackets after ≈: the same amount, converted by molar mass. Activity calls are given as the source filed them. No cut-off for these calls is given here.

What was measured:
Penicillium chrysogenum [1] = assay: Fungicidal activity against Penicillium chrysogenum after 48 hrs by broth dilution method; format: functional
Bacillus subtilis [2] = assay: Antibacterial activity against Bacillus subtilis after 24 hrs by broth dilution method; format: functional
Outline: (§1)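 Broth dilution MIC. Test samples in DMSO added at increasing concentrations to tubes of nutrient broth cultures, incubated 37 °C for 24 h. Visible turbidity scored against NB control; solvent and no-sample controls included. MIC = lowest concentration preventing visible growth.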

Klebsiella pneumoniae [3] = assay: Antibacterial activity against Klebsiella pneumoniae at 100 ug/ml after 24 hrs by agar well diffusion method; format: functional; details: for zone of inhibition at 100 µg/mL: read-out: DIZ
Outline: (§2)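 Agar well diffusion. Nutrient plates swabbed with 24 h broth culture of the bacterium; 6 mm wells bored and loaded with DMSO solutions of compound (wells at 50 and 100 per well). Chloramphenicol positive control, DMSO negative control. Plates held 37 °C, 24 h; inhibition zone diameter (mm) measured, mean of duplicates.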

Aspergillus niger [4] = assay: Antifungal activity against Aspergillus niger after 48 hrs by broth dilution method; format: functional
Outline: (§3)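 Fungal MIC by broth dilution. Compounds dissolved in DMSO, added at rising concentrations to fungal culture tubes, incubated 28 °C for 48 h. Tubes read for visible turbidity alongside a solvent control; lowest concentration with no visible growth taken as MIC.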

Pseudomonas aeruginosa [5] = assay: Bactericidal activity against Pseudomonas aeruginosa after 24 hrs by broth dilution method; format: functional
Staphylococcus aureus [6] = assay: Antibacterial activity against Staphylococcus aureus after 24 hrs by broth dilution method; format: functional; outline: as §1
Staphylococcus aureus [7] = assay: Bactericidal activity against Staphylococcus aureus after 24 hrs by broth dilution method; format: functional
Bacillus subtilis [8] = assay: Bactericidal activity against Bacillus subtilis after 24 hrs by broth dilution method; format: functional
Klebsiella pneumoniae [9] = assay: Antibacterial activity against Klebsiella pneumoniae after 24 hrs by broth dilution method; format: functional; outline: as §1
Penicillium chrysogenum [10] = assay: Antifungal activity against Penicillium chrysogenum after 48 hrs by broth dilution method; format: functional; outline: as §3
Klebsiella pneumoniae [11] = assay: Antibacterial activity against Klebsiella pneumoniae at 50 ug/ml after 24 hrs by agar well diffusion method; format: functional; details: for zone of inhibition at 50 µg/mL: read-out: DIZ; outline: as §2
Penicillium chrysogenum [12] = assay: Antifungal activity against Penicillium chrysogenum at 100 ug/ml after 48 hrs by agar well diffusion method; format: functional; details: for zone of inhibition at 100 µg/mL: read-out: DIZ
Outline: (§4)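 Fungal agar well diffusion. Plates swabbed with fungal culture, 6 mm wells filled with DMSO solutions of compound (50 and 100 per well). Ketoconazole positive and DMSO negative controls. Plates incubated 28 °C for 48 h; zone of inhibition diameter (mm) read, average of duplicates.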

Staphylococcus aureus [13] = assay: Antibacterial activity against Staphylococcus aureus at 50 ug/ml after 24 hrs by agar well diffusion method; format: functional; details: for zone of inhibition at 50 µg/mL: read-out: DIZ; outline: as §2
Aspergillus niger [14] = assay: Fungicidal activity against Aspergillus niger after 48 hrs by broth dilution method; format: functional
Bacillus subtilis [15] = assay: Antibacterial activity against Bacillus subtilis at 50 ug/ml after 24 hrs by agar well diffusion method; format: functional; details: for zone of inhibition at 50 µg/mL: read-out: DIZ; outline: as §2
Pseudomonas aeruginosa [16] = assay: Antibacterial activity against Pseudomonas aeruginosa at 50 ug/ml after 24 hrs by agar well diffusion method; format: functional; details: for zone of inhibition at 50 µg/mL: read-out: DIZ; outline: as §2
Pseudomonas aeruginosa [17] = assay: Antibacterial activity against Pseudomonas aeruginosa at 100 ug/ml after 24 hrs by agar well diffusion method; format: functional; details: for zone of inhibition at 100 µg/mL: read-out: DIZ; outline: as §2
A549 = assay: Cytotoxicity against human A549 cells up to 0.2 mM after 72 hrs by MTT assay
Pseudomonas aeruginosa [18] = assay: Antibacterial activity against Pseudomonas aeruginosa after 24 hrs by broth dilution method; format: functional; outline: as §1
Staphylococcus aureus [19] = assay: Antibacterial activity against Staphylococcus aureus at 100 ug/ml after 24 hrs by agar well diffusion method; format: functional; details: for zone of inhibition at 100 µg/mL: read-out: DIZ; outline: as §2
Aspergillus niger [20] = assay: Antifungal activity against Aspergillus niger at 100 ug/ml after 48 hrs by agar well diffusion method; format: functional; details: for zone of inhibition at 100 µg/mL: read-out: DIZ; outline: as §4
Penicillium chrysogenum [21] = assay: Antifungal activity against Penicillium chrysogenum at 50 ug/ml after 48 hrs by agar well diffusion method; format: functional; details: for zone of inhibition at 50 µg/mL: read-out: DIZ; outline: as §4
Aspergillus niger [22] = assay: Antifungal activity against Aspergillus niger at 50 ug/ml after 48 hrs by agar well diffusion method; format: functional; details: for zone of inhibition at 50 µg/mL: read-out: DIZ; outline: as §4
Bacillus subtilis [23] = assay: Antibacterial activity against Bacillus subtilis at 100 ug/ml after 24 hrs by agar well diffusion method; format: functional; details: for zone of inhibition at 100 µg/mL: read-out: DIZ; outline: as §2
Klebsiella pneumoniae [24] = assay: Bactericidal activity against Klebsiella pneumoniae after 24 hrs by broth dilution method; format: functional

Compound | zone of inhibition at 100 µg/mL (Klebsiella pneumoniae [3]) | zone of inhibition at 50 µg/mL (Klebsiella pneumoniae [11]) | zone of inhibition at 100 µg/mL (Penicillium chrysogenum [12]) | zone of inhibition at 50 µg/mL (Staphylococcus aureus [13]) | zone of inhibition at 50 µg/mL (Bacillus subtilis [15]) | zone of inhibition at 50 µg/mL (Pseudomonas aeruginosa [16]) | zone of inhibition at 100 µg/mL (Pseudomonas aeruginosa [17]) | Activity (A549) | zone of inhibition at 100 µg/mL (Staphylococcus aureus [19]) | zone of inhibition at 100 µg/mL (Aspergillus niger [20]) | zone of inhibition at 50 µg/mL (Penicillium chrysogenum [21]) | zone of inhibition at 50 µg/mL (Aspergillus niger [22]) | zone of inhibition at 100 µg/mL (Bacillus subtilis [23]) | also measured
Nn1c(CS(=O)(=O)Nc2ccc(Cl)cc2)nnc1CS(=O)(=O)c1c[nH]nc1S(=O)(=O)c1ccc(Cl)cc1 | 39 mm | 37 mm | 37 mm | 31 mm | 33 mm | 30 mm | 32 mm | inactive | 34 mm | 34 mm | 33 mm | 30 mm | 35 mm | MFC (Penicillium chrysogenum [1]): 100 µg/mL (≈ 165 µM); MIC (Bacillus subtilis [2]): 12.5 µg/mL (≈ 20.6 µM); MIC (Aspergillus niger [4]): 12.5 µg/mL (≈ 20.6 µM); MBC (Pseudomonas aeruginosa [5]): 100 µg/mL (≈ 165 µM); MIC (Staphylococcus aureus [6]): 50 µg/mL (≈ 82.4 µM); MBC (Staphylococcus aureus [7]): 200 µg/mL (≈ 330 µM); MBC (Bacillus subtilis [8]): 50 µg/mL (≈ 82.4 µM); MIC (Klebsiella pneumoniae [9]): 50 µg/mL (≈ 82.4 µM); MIC (Penicillium chrysogenum [10]): 25 µg/mL (≈ 41.2 µM); MFC (Aspergillus niger [14]): 50 µg/mL (≈ 82.4 µM); MIC (Pseudomonas aeruginosa [18]): 25 µg/mL (≈ 41.2 µM); MBC (Klebsiella pneumoniae [24]): 200 µg/mL (≈ 330 µM)
Nn1c(CS(=O)(=O)Nc2ccccc2)nnc1CS(=O)(=O)c1c[nH]nc1S(=O)(=O)c1ccccc1 | 26 mm | 24 mm | 23 mm | 19 mm | 19 mm | 15 mm | 17 mm | inactive | 21 mm | 23 mm | 20 mm | 19 mm | 23 mm | 
O=S(=O)(Cc1nnc(CS(=O)(=O)c2c[nH]cc2S(=O)(=O)c2ccccc2)s1)Nc1ccccc1 | 22 mm | 20 mm | 20 mm | 15 mm | 18 mm | 14 mm | 15 mm | inactive | 17 mm | 18 mm | 17 mm | 16 mm | 20 mm | 
O=S(=O)(Cc1nnc(CS(=O)(=O)C2CNN=C2S(=O)(=O)c2ccc(Cl)cc2)o1)Nc1ccc(Cl)cc1 (stereo not given) | 24 mm | 22 mm | 24 mm | 17 mm | 17 mm | 17 mm | 19 mm | inactive | 18 mm | 23 mm | 22 mm | 20 mm | 20 mm | 
Nn1c(CS(=O)(=O)Nc2ccccc2)nnc1CS(=O)(=O)c1c[nH]cc1S(=O)(=O)c1ccccc1 | 24 mm | 22 mm | 22 mm | 17 mm | 20 mm | 15 mm | 16 mm | inactive | 19 mm | 20 mm | 19 mm | 18 mm | 22 mm | 
O=S(=O)(Cc1nnc(CS(=O)(=O)C2CNN=C2S(=O)(=O)c2ccccc2)o1)Nc1ccccc1 (stereo not given) |  |  |  |  |  |  |  | inactive |  |  |  |  |  | diameter of the inhibition zone (DIZ) (Klebsiella pneumoniae [3]): inactive; diameter of the inhibition zone (DIZ) (Klebsiella pneumoniae [11]): inactive; diameter of the inhibition zone (DIZ) (Penicillium chrysogenum [12]): inactive; diameter of the inhibition zone (DIZ) (Staphylococcus aureus [13]): inactive; diameter of the inhibition zone (DIZ) (Bacillus subtilis [15]): inactive; diameter of the inhibition zone (DIZ) (Pseudomonas aeruginosa [16]): inactive; diameter of the inhibition zone (DIZ) (Pseudomonas aeruginosa [17]): inactive; diameter of the inhibition zone (DIZ) (Staphylococcus aureus [19]): inactive; diameter of the inhibition zone (DIZ) (Aspergillus niger [20]): inactive; diameter of the inhibition zone (DIZ) (Penicillium chrysogenum [21]): inactive; diameter of the inhibition zone (DIZ) (Aspergillus niger [22]): inactive; diameter of the inhibition zone (DIZ) (Bacillus subtilis [23]): inactive
